Assay results: ChEMBL document CHEMBL1137994, “Bis[3-(4'-substituted phenyl)prop-2-ene]disulfides as a new class of antihyperlipidemic compounds” (2004)

Key:
Rattus norvegicus [1] = assay: Blood urea nitrogen level in serum upon single dose administration was determined as measure of nephrotoxicity; Normal range = 5-29 mg/dL; type: functional, organism-based
Procedure, shortened: (§1)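 Nephrotoxicity was assessed after a single dose of compound by measuring serum blood urea nitrogen and creatinine in mg/dL by cited methods. Values are mean ± SE against a normal range.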

Rattus norvegicus [2] = assay: Percent decrease in weight of triglyceride in liver wet tissue after treatment with compound at 20 mg/kg dose for seven days; type: functional
Procedure, shortened: (§2)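 Male Wistar rats, six per group, were fed a 5% cholesterol diet for 1 week. They were dosed orally at the same time with 20 mg/kg bwt as a suspension in water, and the experiment was run three times. Serum and liver cholesterol were measured by the Zlatkis method, and liver triglyceride by the Van Handel–Zilversmit method, on about 1 g of saline-washed tissue.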

Rattus norvegicus [3] = assay: Weight of serum cholesterol after treatment with compound at 20 mg/kg dose for seven days; type: functional
Procedure, shortened: (§3)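 Male Wistar rats, six per group, were fed a 5% cholesterol diet for one week while receiving compound at 20 mg/kgbwt orally as a suspension in water. Serum was separated, and about 1 g of liver, washed in ice-cold 0.85% NaCl, was taken for lipids. Cholesterol was measured by the Zlatkis method and liver triglyceride by the Van Handel–Zilversmit method. The run was repeated three times; values are mean ± SE.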

Rattus norvegicus [4] = assay: Percent decrease in weight of serum cholesterol after treatment with compound at 20 mg/kg dose for seven days; type: functional; procedure, shortened: as §2
Rattus norvegicus [5] = assay: Alanine transferase (GPT) enzyme level in serum upon single dose administration was determined as measure of hepatotoxicity; Normal range = 18-30 IU; type: functional
Procedure, shortened: (§4)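 Oral dosing of the compounds as aqueous suspensions, given either as a single dose or as five doses. Hepatotoxicity was assessed from serum alanine transferase and aspartate transferase (IU) and alkaline phosphatase (KA units). Each marker was set against the normal ranges listed.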

Rattus norvegicus [6] = assay: Aspartate transferase (GOT) enzyme level in serum upon single dose administration was determined as measure of hepatotoxicity; Normal range = 46-81 IU; type: functional; procedure, shortened: as §4
Rattus norvegicus [7] = assay: Alkaline phosphatase enzyme level in serum upon single dose administration was determined as measure of hepatotoxicity; Normal range = 14-32 KA units; type: functional; procedure, shortened: as §4
[8] = molecular target: T1, 3-hydroxy-3-methylglutaryl-coenzyme A reductase (Rattus norvegicus) (UniProt P51639); assay: Ratio of HMG-CoA reductase to mevalinate
T1 sequence (whole entry): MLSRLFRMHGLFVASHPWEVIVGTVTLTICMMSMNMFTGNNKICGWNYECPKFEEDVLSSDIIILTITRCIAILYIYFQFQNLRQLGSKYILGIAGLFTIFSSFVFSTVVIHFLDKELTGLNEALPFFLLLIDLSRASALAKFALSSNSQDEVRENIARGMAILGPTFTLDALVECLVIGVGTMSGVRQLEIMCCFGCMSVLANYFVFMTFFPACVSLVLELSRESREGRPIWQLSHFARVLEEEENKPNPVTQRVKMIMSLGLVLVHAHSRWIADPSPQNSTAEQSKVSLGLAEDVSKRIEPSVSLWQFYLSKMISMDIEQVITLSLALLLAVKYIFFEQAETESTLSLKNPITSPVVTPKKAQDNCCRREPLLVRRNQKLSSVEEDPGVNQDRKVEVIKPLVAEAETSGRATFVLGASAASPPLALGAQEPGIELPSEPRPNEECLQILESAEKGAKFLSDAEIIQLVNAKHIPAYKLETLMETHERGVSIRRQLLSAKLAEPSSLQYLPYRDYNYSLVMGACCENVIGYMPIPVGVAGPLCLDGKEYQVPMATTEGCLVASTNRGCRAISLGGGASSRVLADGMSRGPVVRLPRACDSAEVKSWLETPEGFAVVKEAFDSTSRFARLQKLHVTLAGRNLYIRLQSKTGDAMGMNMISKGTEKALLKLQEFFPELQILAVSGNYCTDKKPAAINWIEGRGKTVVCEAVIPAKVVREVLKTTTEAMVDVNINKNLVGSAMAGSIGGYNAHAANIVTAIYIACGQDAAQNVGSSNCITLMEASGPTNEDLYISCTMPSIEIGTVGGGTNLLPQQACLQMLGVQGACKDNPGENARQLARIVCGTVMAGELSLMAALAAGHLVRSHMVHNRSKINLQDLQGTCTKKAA
Procedure, shortened: (§5)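 Male Wistar rats, six per group, received a 5% cholesterol diet for 1 week plus an oral 20 mg/kg bwt dose given as a suspension in water. The experiment was run three times. Hepatic HMG-CoA reductase activity was determined by the Venugopala Rao method and expressed as the HMG-CoA/mevalonate ratio.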

Rattus norvegicus [9] = assay: Alkaline phosphatase enzyme level in serum upon administration of five doses was determined as measure of hepatotoxicity; Normal range = 14-32 KA units; type: functional; procedure, shortened: as §4
Rattus norvegicus [10] = assay: Alanine transferase (GPT) enzyme level in serum upon administration of five doses was determined as measure of hepatotoxicity; Normal range = 18-30 IU; type: functional; procedure, shortened: as §4
[11] = molecular target: T1, 3-hydroxy-3-methylglutaryl-coenzyme A reductase (Rattus norvegicus); assay: Percent decrease in HMG-CoA reductase activity in rat; procedure, shortened: as §5
Rattus norvegicus [12] = assay: Aspartate transferase (GOT) enzyme level in serum upon administration of five doses was determined as measure of hepatotoxicity; Normal range = 46-81 IU; type: functional; procedure, shortened: as §4
Rattus norvegicus [13] = assay: Weight of triglyceride in liver wet tissue after treatment with compound at 20 mg/kg dose for seven days; type: functional; procedure, shortened: as §3
Rattus norvegicus [14] = assay: Creatinine level in serum upon single dose administration was determined as measure of nephrotoxicity; Normal range = 0.20-0.80 mg/dL; type: functional, organism-based; procedure, shortened: as §1
Rattus norvegicus [15] = assay: Percent decrease in weight of cholesterol in liver wet tissue after treatment with compound at 20 mg/kg dose for seven days; type: functional; procedure, shortened: as §2
Rattus norvegicus [16] = assay: Weight of cholesterol in liver wet tissue after treatment with compound at 20 mg/kg dose for seven days; type: functional; procedure, shortened: as §3
Rattus norvegicus [17] = assay: Blood urea nitrogen level in serum upon administration of five doses was determined as measure of nephrotoxicity; Normal range = 5-29 mg/dL; type: functional, organism-based
Procedure, shortened: (§6)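 Nephrotoxicity was assessed after five doses of compound by measuring serum blood urea nitrogen and creatinine in mg/dL by cited methods. Values are mean ± SE against a normal range.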

Rattus norvegicus [18] = assay: Creatinine level in serum upon administration of five doses was determined as measure of nephrotoxicity; Normal range = 0.20-0.80 mg/dL; type: functional, organism-based; procedure, shortened: as §6
Rattus norvegicus [19] = assay: Alkaline phosphatase enzyme level upon single dose administration was determined as measure of hepatotoxicity; Normal range = 14-32 KA units; type: functional; procedure, shortened: as §4

SMILES | Level (Rattus norvegicus [1]) | Decrease (Rattus norvegicus [2]) | Weight (Rattus norvegicus [3]) | Decrease (Rattus norvegicus [4]) | Activity (Rattus norvegicus [5]) | Activity (Rattus norvegicus [6]) | Activity (Rattus norvegicus [7]) | Ratio [8] | Activity (Rattus norvegicus [9]) | Activity (Rattus norvegicus [10]) | Decrease [11] | Activity (Rattus norvegicus [12]) | Weight (Rattus norvegicus [13]) | Level (Rattus norvegicus [14]) | Decrease (Rattus norvegicus [15]) | Weight (Rattus norvegicus [16]) | Level (Rattus norvegicus [17]) | Level (Rattus norvegicus [18]) | Activity (Rattus norvegicus [19])
O=C(O)c1ccc(/C=C/CSSC/C=C/c2ccc(C(=O)O)cc2)cc1 | 20.2 mg/dL | 8.28% | 58.82 mg/dL | 7.01% | 25 IU | 53 IU | 31 KA Units | 2.02 | 32.8 KA Units | 28 IU | 24.2% | 56 IU | 14.3 mg/g | 0.61 mg/dL | 13.3% | 4.3 mg/g | 17.4 mg/dL | 0.7 mg/dL | 
Nc1ccc(/C=C/CSSC/C=C/c2ccc(N)cc2)cc1 | 13 mg/dL | 6.71% | 59.76 mg/dL | 5.5% | 26.5 IU | 51.5 IU | 40.6 KA Units | 1.74 | 46.9 KA Units | 21 IU | 7.5% | 37 IU | 14.6 mg/g | 0.55 mg/dL | 3.13% | 4.81 mg/g | 14.6 mg/dL | 0.84 mg/dL | 
CC[C@H](C)C(=O)O[C@H]1C[C@@H](C)C=C2C=C[C@H](C)[C@H](CC[C@@H]3C[C@@H](O)CC(=O)O3)[C@H]21 [LOVASTATIN] |  | 36.91% | 43.5 mg/dL | 31.2% |  |  |  | 2.2 |  |  | 35.4% |  | 9.86 mg/g |  | 42.3% | 2.84 mg/g |  |  | 
C(=C\c1ccccc1)/CSSC/C=C/c1ccccc1 | 12.4 mg/dL | 4.9% | 60.95 mg/dL | 3.63% | 17.5 IU | 51 IU | 34 KA Units | 1.72 | 33.6 KA Units | 27 IU | 5.9% | 39 IU | 14.2 mg/g | 0.58 mg/dL | 2% | 4.86 mg/g | 7.37 mg/dL | 0.57 mg/dL | 
COc1ccc(/C=C/CSSC/C=C/c2ccc(OC)cc2)cc1 | 7.43 mg/dL | 4.91% | 61.95 mg/dL | 2.05% | 26.5 IU | 49 IU |  | 1.68 | 25.2 KA Units | 23 IU | 3.69% | 29.5 IU | 14.8 mg/g | 0.59 mg/dL | 1.2% | 4.9 mg/g | 8.48 mg/dL | 0.49 mg/dL | 45.6 KA Units
C=CCS[S+]([O-])CC=C (stereo unspecified) [ALLICIN] |  | 39.6% | 50.25 mg/dL | 20.5% |  |  |  | 2.07 |  |  | 27.6% |  | 9.44 mg/g |  | 27.6% | 3.59 mg/g |  |  | 
O=[N+]([O-])c1ccc(/C=C/CSSC/C=C/c2ccc([N+](=O)[O-])cc2)cc1 | 7.65 mg/dL | 9.21% | 44.15 mg/dL | 30.2% | 21 IU | 51 IU | 29.5 KA Units | 2.53 | 48 KA Units | 15.5 IU | 55.7% | 49 IU | 14.8 mg/g | 0.4 mg/dL | 36.5% | 3.15 mg/g | 6.48 mg/dL | 0.8 mg/dL | 
